Test results as given in ChEMBL document CHEMBL1149718, “Antibacterial activity of crinitol and its potentiation” (1992).
Converted amounts (≈) assume the structure as drawn. The source made the active and inactive calls. The rule behind the calls is not given here.

How the values were obtained:
[1] = tested on: Bacillus subtilis; assay: Antibacterial activity against Bacillus subtilis ATCC 9372 after 2 days by broth dilution method; assay type: functional; details: ATCC 9372, 48 h
Procedure, shortened: (§1)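 Broth dilution in 0.8% nutrient broth, 0.5% yeast extract and 0.1% glucose. Compound in DMF, diluted twofold, 1% DMF final, highest 800 µg/ml. Inoculum was a 2-day-old culture, reactivated at 30° with shaking (B. subtilis), at 30° stationary (Br. ammoniagenes) or at 37° stationary (others). Stationary incubation 2 days; growth by OD at 660 nm; MIC = lowest concentration with no growth.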

[2] = tested on: Bacillus subtilis; assay: Ratio of MIC for Bacillus subtilis ATCC 9372 to MIC for Bacillus subtilis ATCC 9372 in presence of 0.5 MIC of butylated hydroxyanisole; assay type: functional
[3] = tested on: Cutibacterium acnes; assay: Antibacterial activity against Propionibacterium acnes ATCC 11827 after 2 days by broth dilution method in presence of 0.5 MIC of butylated hydroxyanisole; assay type: functional; details: ATCC 11827, 48 h
Procedure, shortened: (§2)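 Checkerboard: twofold dilutions of crinitol crossed with twofold dilutions of the antioxidant (BHA or BHT). Medium was nutrient broth/yeast extract/glucose, or 3.7% brain heart infusion for S. mutans. DMF at 1% final, 2-day-old inoculum, stationary culture 2 days. Growth by OD 660 nm; MIC = lowest concentration without growth.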

[4] = tested on: Bacillus subtilis; assay: Antibacterial activity against Bacillus subtilis ATCC 9372 after 2 days by broth dilution method in presence of 0.5 MIC of butylated hydroxytoluene; assay type: functional; details: ATCC 9372, 48 h; procedure, shortened: as §2
[5] = tested on: Corynebacterium ammoniagenes; assay: Antibacterial activity against Brevibacterium ammoniagenes ATCC 6872 after 2 days by broth dilution method; assay type: functional; details: ATCC 6872, 48 h; procedure, shortened: as §1
[6] = tested on: Bacillus subtilis; assay: Antibacterial activity against Bacillus subtilis ATCC 9372 after 2 days by broth dilution method in presence of 0.5 MIC of butylated hydroxyanisole; assay type: functional; details: ATCC 9372, 48 h; procedure, shortened: as §2
[7] = tested on: Corynebacterium ammoniagenes; assay: Antibacterial activity against Brevibacterium ammoniagenes ATCC 6872 after 2 days by broth dilution method in presence of 0.5 MIC of butylated hydroxyanisole; assay type: functional; details: ATCC 6872, 48 h; procedure, shortened: as §2
[8] = tested on: Corynebacterium ammoniagenes; assay: Ratio of MIC for Brevibacterium ammoniagenes ATCC 6872 to MIC for Brevibacterium ammoniagenes ATCC 6872 in presence of 0.5 MIC of butylated hydroxyanisole; assay type: functional
[9] = tested on: Streptococcus mutans; assay: Antibacterial activity against Streptococcus mutans ATCC 25175 after 2 days by broth dilution method; assay type: functional; details: ATCC 25175, 48 h
Procedure, shortened: (§3)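 Twofold broth dilution in 3.7% brain heart infusion broth. Sample dissolved in DMF, 1% DMF final, top concentration 800 µg/ml. Inoculated with 2-day-old culture reactivated in stationary culture at 37°. Stationary incubation for 2 days, turbidity read at 660 nm; MIC taken as lowest concentration showing no growth.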

[10] = tested on: Cutibacterium acnes; assay: Ratio of MIC for Propionibacterium acnes ATCC 11827 to MIC for Propionibacterium acnes ATCC 11827 in presence of 0.5 MIC of butylated hydroxytoluene; assay type: functional
[11] = tested on: Corynebacterium ammoniagenes; assay: Antibacterial activity against Brevibacterium ammoniagenes ATCC 6872 after 2 days by broth dilution method in presence of 0.5 MIC of butylated hydroxytoluene; assay type: functional; details: ATCC 6872, 48 h; procedure, shortened: as §2
[12] = tested on: Streptococcus mutans; assay: Ratio of MIC for Streptococcus mutans ATCC 25175 to MIC for Streptococcus mutans ATCC 25175 in presence of 0.5 MIC of butylated hydroxytoluene; assay type: functional
[13] = tested on: Cutibacterium acnes; assay: Ratio of MIC for Propionibacterium acnes ATCC 11827 to MIC for Propionibacterium acnes ATCC 11827 in presence of 0.5 MIC of butylated hydroxyanisole; assay type: functional
[14] = tested on: Staphylococcus aureus; assay: Antibacterial activity against Staphylococcus aureus ATCC 12598 after 2 days by broth dilution method in presence of 0.5 MIC of butylated hydroxyanisole; assay type: functional; details: ATCC 12598, 48 h; procedure, shortened: as §2
[15] = tested on: Corynebacterium ammoniagenes; assay: Ratio of MIC for Brevibacterium ammoniagenes ATCC 6872 to MIC for Brevibacterium ammoniagenes ATCC 6872 in presence of 0.5 MIC of butylated hydroxytoluene; assay type: functional
[16] = tested on: Staphylococcus aureus; assay: Antibacterial activity against Staphylococcus aureus ATCC 12598 after 2 days by broth dilution method; assay type: functional; details: ATCC 12598, 48 h; procedure, shortened: as §1
[17] = tested on: Cutibacterium acnes; assay: Antibacterial activity against Propionibacterium acnes ATCC 11827 after 2 days by broth dilution method in presence of 0.5 MIC of butylated hydroxytoluene; assay type: functional; details: ATCC 11827, 48 h; procedure, shortened: as §2
[18] = tested on: Streptococcus mutans; assay: Antibacterial activity against Streptococcus mutans ATCC 25175 after 2 days by broth dilution method in presence of 0.5 MIC of butylated hydroxytoluene; assay type: functional; details: ATCC 25175, 48 h; procedure, shortened: as §2
[19] = tested on: Streptococcus mutans; assay: Antibacterial activity against Streptococcus mutans ATCC 25175 after 2 days by broth dilution method in presence of 0.5 MIC of butylated hydroxyanisole; assay type: functional; details: ATCC 25175, 48 h; procedure, shortened: as §2
[20] = tested on: Cutibacterium acnes; assay: Antibacterial activity against Propionibacterium acnes ATCC 11827 after 2 days by broth dilution method; assay type: functional; details: ATCC 11827, 48 h; procedure, shortened: as §1
[21] = tested on: Staphylococcus aureus; assay: Antibacterial activity against Staphylococcus aureus ATCC 12598 after 2 days by broth dilution method in presence of 0.5 MIC of butylated hydroxytoluene; assay type: functional; details: ATCC 12598, 48 h; procedure, shortened: as §2
[22] = tested on: Bacillus subtilis; assay: Ratio of MIC for Bacillus subtilis ATCC 9372 to MIC for Bacillus subtilis ATCC 9372 in presence of 0.5 MIC of butylated hydroxytoluene; assay type: functional
[23] = tested on: Streptococcus mutans; assay: Antibacterial activity against Streptococcus mutans ATCC 25175 up to 800 ug/ml after 2 days by broth dilution method; assay type: functional, organism-based; procedure, shortened: as §3
[24] = tested on: Bacillus subtilis; assay: Antibacterial activity against Bacillus subtilis ATCC 9372 up to 800 ug/ml after 2 days by broth dilution method; assay type: functional, organism-based; procedure, shortened: as §1
[25] = tested on: Corynebacterium ammoniagenes; assay: Antibacterial activity against Brevibacterium ammoniagenes ATCC 6872 up to 800 ug/ml after 2 days by broth dilution method; assay type: functional, organism-based; procedure, shortened: as §1
[26] = tested on: Staphylococcus aureus; assay: Antibacterial activity against Staphylococcus aureus ATCC 12598 up to 800 ug/ml after 2 days by broth dilution method; assay type: functional, organism-based; procedure, shortened: as §1
[27] = tested on: Cutibacterium acnes; assay: Antibacterial activity against Propionibacterium acnes ATCC 11827 up to 800 ug/ml after 2 days by broth dilution method; assay type: functional, organism-based; procedure, shortened: as §1
[28] = tested on: Streptococcus mutans; assay: Ratio of MIC for Streptococcus mutans ATCC 25175 to MIC for Streptococcus mutans ATCC 25175 in presence of 0.5 MIC of crinitol; assay type: functional
[29] = tested on: Streptococcus mutans; assay: Antibacterial activity against Streptococcus mutans ATCC 25175 after 2 days by broth dilution method in presence of 0.5 MIC of crinitol; assay type: functional; details: ATCC 25175, 48 h
[30] = tested on: Corynebacterium ammoniagenes; assay: Antibacterial activity against Brevibacterium ammoniagenes ATCC 6872 after 2 days by broth dilution method in presence of 0.5 MIC of crinitol; assay type: functional; details: ATCC 6872, 48 h
[31] = tested on: Cutibacterium acnes; assay: Antibacterial activity against Propionibacterium acnes ATCC 11827 after 2 days by broth dilution method in presence of 0.5 MIC of crinitol; assay type: functional; details: ATCC 11827, 48 h
[32] = tested on: Bacillus subtilis; assay: Antibacterial activity against Bacillus subtilis ATCC 9372 after 2 days by broth dilution method in presence of 0.5 MIC of crinitol; assay type: functional; details: ATCC 9372, 48 h
[33] = tested on: Staphylococcus aureus; assay: Antibacterial activity against Staphylococcus aureus ATCC 12598 after 2 days by broth dilution method in presence of 0.5 MIC of crinitol; assay type: functional; details: ATCC 12598, 48 h

Compound `CC(C)=CCC/C(C)=C/[C@H](O)C/C(C)=C/CC/C(C)=C/CO` [CRINITOL] has an MIC [1] of 50 µg/mL (≈ 163 µM), a Ratio [2] of 1 and an MIC [3] of 6.25 µg/mL. The MIC [4] was 12.5 µg/mL, the MIC [5] was 100 µg/mL (≈ 326 µM) and the MIC [6] was 50 µg/mL. It also gave an MIC [7] of 100 µg/mL, a Ratio [8] of 1 and an MIC [9] of 50 µg/mL (≈ 163 µM). For the same compound, the Ratio [10] was 4, the MIC [11] was 50 µg/mL and the Ratio [12] was 64. For the same compound, the Ratio [13] was 4, the MIC [14] was 400 µg/mL and the Ratio [15] was 2. For the same compound, the MIC [16] was 400 µg/mL (≈ 1310 µM), the MIC [17] was 6.25 µg/mL and the MIC [18] was 0.78 µg/mL. The MIC [19] was 12.5 µg/mL, the MIC [20] was 25 µg/mL (≈ 81.6 µM) and the MIC [21] was 400 µg/mL. The Ratio [22] was 4.
With `CC(C)=CCC/C(C)=C/C(=O)C/C(C)=C/CC/C(C)=C/CO` the Activity [23] was “inactive”, the Activity [24] was “inactive” and the Activity [25] was “inactive”. For the same compound, the Activity [26] was “inactive” and the Activity [27] was “inactive”.
Compound `Cc1cc(C(C)(C)C)c(O)c(C(C)(C)C)c1` [BUTYLATED HYDROXYTOLUENE] has an MIC [1] of 25 µg/mL (≈ 113 µM), a Ratio [28] of 16 and an MIC [5] of 25 µg/mL (≈ 113 µM). For the same compound, the MIC [9] was 25 µg/mL (≈ 113 µM), the MIC [29] was 1.57 µg/mL and the MIC [30] was 12.5 µg/mL. For the same compound, the MIC [16] was greater than 800 µg/mL, the MIC [31] was 6.25 µg/mL and the MIC [20] was 25 µg/mL (≈ 113 µM). For the same compound, the MIC [32] was 6.25 µg/mL.
`COc1ccc(O)c(C(C)(C)C)c1.COc1ccc(O)cc1C(C)(C)C` [BUTYLATED HYDROXYANISOLE] was tested, and the MIC [1] was 100 µg/mL, the Ratio [28] was 18 and the MIC [5] was 200 µg/mL. The MIC [9] was 100 µg/mL, the MIC [29] was 12.5 µg/mL and the MIC [33] was 200 µg/mL. The MIC [30] was 100 µg/mL, the MIC [16] was 200 µg/mL and the MIC [31] was 6.25 µg/mL. It also gave an MIC [20] of 50 µg/mL and an MIC [32] of 50 µg/mL.
With `CC(=O)OC/C=C(\C)CC/C=C(\C)C[C@H](/C=C(\C)CCC=C(C)C)OC(C)=O` the Activity [23] was “inactive”, the Activity [24] was “inactive” and the Activity [25] was “inactive”. The Activity [26] was “inactive” and the Activity [27] was “inactive”.
With `CC(=O)O[C@@H](/C=C(\C)CCC=C(C)C)C/C(C)=C/CC/C(C)=C/CO` the Activity [23] was “inactive”, the Activity [24] was “inactive” and the Activity [25] was “inactive”. For the same compound, the Activity [26] was “inactive” and the Activity [27] was “inactive”.
`CC(C)=CCC/C(C)=C/CC/C(C)=C/CC/C(C)=C/CO` was tested, and the Activity [23] was “inactive”, the Activity [24] was “inactive” and the Activity [25] was “inactive”. The Activity [26] was “inactive” and the Activity [27] was “inactive”.
